In ChEMBL document CHEMBL3045710, “Antifungal activity of 4'-(2,6,6-Trimethyl-2-cyclohexen-1-yl)-3'-butene-2'-ketoxime N-O-alkyl ethers” (2010) one finds EC50 and Activity data, which are given here for 25 compounds.

One assay concerns Athelia rolfsii. In words: Antifungal activity against Athelia rolfsii assessed as growth inhibition at 28 degC. The assay is classed as functional. The note with it: Agroathelia rolfsii; read-out: ED50 (the source's name). In short, it runs like this: (§1)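 Poisoned food technique on PDA: compound in acetone added to medium at 1000, 500, 250, 125, 100, 50, 25 and 10 μg/mL (final in medium). Acetone 1 mL serves as the control. A 5 mm mycelial disk from a 2-week-old colony is placed centrally. Plates are incubated at 28 °C until control growth is nearly complete. Colony diameter is measured and %inhibition = (C−T)/C×100, four replicates. ED50 is obtained by probit analysis of Abbott-corrected inhibition.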

Assay [1] has as its system Sclerotinia sclerotiorum. In words: Antifungal activity against Sclerotinia sclerotiorum assessed as growth inhibition at 28 degC. The assay is classed as functional. The settings on record: read-out: ED50 (the source's name). A digest of the protocol:
as §1

Assay [2] relates to Macrophomina phaseolina. In words: Antifungal activity against Macrophomina phaseolina assessed as growth inhibition at 28 degC. The assay is classed as functional. The note with it: read-out: ED50 (the source's name). A digest of the protocol: as §1
The subject of assay [3] is Macrophomina phaseolina. The experiment in a line: Antifungal activity against Rhizoctonia bataticola assessed as growth inhibition at 28 degC. The assay is classed as functional. The note with it: read-out: ED50 (the source's name). In short, it runs like this: as §1
Assay [4] deals with Sclerotinia sclerotiorum. In words: Antifungal activity against Sclerotinia sclerotiorum infected pea plants assessed as prevention of water soaked spots at 5 % aqueous emulsion measured on day 21. The assay is classed as functional, organism-based. A digest of the protocol: (§2)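 Greenhouse pea assay: S. sclerotiorum inoculum grown in potato dextrose broth, homogenized and mixed into autoclaved, sieved composted soil, then incubated 5-7 days at ~25 °C. Formulated compound is applied as 1 or 5% aqueous emulsion at 5.0 mL per 150 cm3 soil and held 7 days in sealed bags. Symptoms (water-soaked spots) and symptomless plants are scored 7, 14 and 21 days after transplanting, 20 plants per treatment.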

Assay [5] has as its system Sclerotinia sclerotiorum. The experiment in a line: Antifungal activity against Sclerotinia sclerotiorum infected pea plants assessed as healthy plants at 5 % aqueous emulsion measured on day 21. The assay is classed as functional. In short, it runs like this: as §2
For assay [6], the system named is Sclerotinia sclerotiorum. The experiment in a line: Antifungal activity against Sclerotinia sclerotiorum infected pea plants assessed as healthy plants at 1 % aqueous emulsion measured on day 21. Format: functional. In short, it runs like this: as §2
For assay [7], the system named is Sclerotinia sclerotiorum. The experiment in a line: Antifungal activity against Sclerotinia sclerotiorum infected pea plants assessed as healthy plants at 1 % aqueous emulsion measured on day 7. Format: functional. In short, it runs like this:
as §2

For assay [8], the system named is Sclerotinia sclerotiorum. In words: Antifungal activity against Sclerotinia sclerotiorum infected pea plants assessed as healthy plants at 0.364 mL of ai/150cm'3 measured after 21 days. The assay is classed as functional. In short, it runs like this:
(§3)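 S. sclerotiorum inoculum was grown in potato dextrose broth at 27 °C for 7 days, then in water at 20 °C for 3-4 weeks, then homogenized, filtered and sonicated. It was mixed into sieved, autoclaved compost soil and held about 25 °C for 5-7 days. Fungicide was incorporated and soil was bagged 7 days. Pea was transplanted. Symptomless plants were scored at 7, 14 and 21 days (20 plants/treatment, six trials), arcsine-square-root transformed, repeated-measures ANOVA.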

The subject of assay [9] is Sclerotinia sclerotiorum. In words: Antifungal activity against Sclerotinia sclerotiorum infected pea plants assessed as healthy plants at 0.364 mL of ai/150cm'3 measured after 14 days. The assay is classed as functional. In short, it runs like this:
as §3

Values after ≈ are worked out from the molar mass of the structure shown. Active and inactive are the calls of the source. No cut-off for these calls is given here.

For `CC1=CCCC(C)(C)C1/C=C/C(C)=N\OCCC(C)C` (configuration not stated), the EC50 turned out to be 367 µg/mL (≈ 1320 µM) in the assay on Athelia rolfsii, 375 µg/mL (≈ 1350 µM) with Sclerotinia sclerotiorum [1], 625 µg/mL (≈ 2250 µM) with Macrophomina phaseolina [2] and 125 µg/mL (≈ 452 µM) in the assay with Macrophomina phaseolina [3].

On to `CCCCCCCO/N=C(C)\C=C\C1C(C)=CCCC1(C)C` (configuration not stated), for which the EC50 in the assay on Athelia rolfsii is 956 µg/mL (≈ 3130 µM); in the assay on Sclerotinia sclerotiorum [1] it was 419 µg/mL (≈ 1370 µM); in the assay on Macrophomina phaseolina [2], 1090 µg/mL (≈ 3570 µM); in the assay with Macrophomina phaseolina [3] it was 566 µg/mL (≈ 1850 µM).

Consider `CO/N=C(C)/C=C/C1C(C)=CCCC1(C)C` (configuration not stated), for which the EC50 worked out at 238 µg/mL (≈ 1070 µM) in the assay on Athelia rolfsii, 442 µg/mL (≈ 2000 µM) in the assay with Sclerotinia sclerotiorum [1], 307 µg/mL (≈ 1380 µM) in the assay with Macrophomina phaseolina [2] and 388 µg/mL (≈ 1750 µM) in the assay on Macrophomina phaseolina [3].

Take `CCCCCCCCCCO/N=C(C)\C=C\C1C(C)=CCCC1(C)C` (configuration not stated): the EC50 was 1110 µg/mL (≈ 3190 µM) with Athelia rolfsii, 477 µg/mL (≈ 1370 µM) with Sclerotinia sclerotiorum [1], 1760 µg/mL (≈ 5060 µM) in the assay with Macrophomina phaseolina [2] and 2060 µg/mL (≈ 5920 µM) in the assay on Macrophomina phaseolina [3].

`CCCCCCO/N=C(C)/C=C/C1C(C)=CCCC1(C)C` (configuration not stated): the EC50 in the assay with Athelia rolfsii is 573 µg/mL (≈ 1970 µM); with Sclerotinia sclerotiorum [1] it was 428 µg/mL (≈ 1470 µM); in the assay on Macrophomina phaseolina [2] it was 751 µg/mL (≈ 2580 µM); in the assay with Macrophomina phaseolina [3], 895 µg/mL (≈ 3070 µM).

`CO/N=C(C)\C=C\C1C(C)=CCCC1(C)C` (configuration not stated): the EC50 with Athelia rolfsii was found to be 259 µg/mL (≈ 1170 µM); with Sclerotinia sclerotiorum [1], 517 µg/mL (≈ 2340 µM); with Macrophomina phaseolina [2], 311 µg/mL (≈ 1400 µM); in the assay on Macrophomina phaseolina [3] it was 413 µg/mL (≈ 1870 µM).

On to `CCCCCCCCCCO/N=C(C)/C=C/C1C(C)=CCCC1(C)C` (configuration not stated), for which the EC50 in the assay with Athelia rolfsii was 842 µg/mL (≈ 2420 µM); with Sclerotinia sclerotiorum [1], 681 µg/mL (≈ 1960 µM); in the assay with Macrophomina phaseolina [2], 957 µg/mL (≈ 2750 µM); in the assay on Macrophomina phaseolina [3] it was 1940 µg/mL (≈ 5590 µM).

Consider `CC1=CCCC(C)(C)C1/C=C/C(C)=N\OC(C)C` (configuration not stated), for which the EC50 with Athelia rolfsii was found to be 129 µg/mL (≈ 517 µM); in the assay on Sclerotinia sclerotiorum [1], 190 µg/mL (≈ 764 µM); in the assay with Macrophomina phaseolina [2], 198 µg/mL (≈ 794 µM); in the assay on Macrophomina phaseolina [3], 116 µg/mL (≈ 467 µM).

As for `CCCO/N=C(C)\C=C\C1C(C)=CCCC1(C)C` (configuration not stated), the EC50 was found to be 132 µg/mL (≈ 530 µM) with Athelia rolfsii, 220 µg/mL (≈ 881 µM) in the assay with Sclerotinia sclerotiorum [1], 236 µg/mL (≈ 945 µM) with Macrophomina phaseolina [2] and 157 µg/mL (≈ 629 µM) in the assay on Macrophomina phaseolina [3].

On to `CC1=CCCC(C)(C)C1/C=C/C(C)=N\OCC(C)C` (configuration not stated), for which the EC50 in the assay on Athelia rolfsii is 47.6 µg/mL (≈ 181 µM); in the assay on Sclerotinia sclerotiorum [1], 79 µg/mL (≈ 300 µM); with Macrophomina phaseolina [2], 101 µg/mL (≈ 383 µM); in the assay on Macrophomina phaseolina [3] it was 58.7 µg/mL (≈ 223 µM).

As to `CCCCCCO/N=C(C)\C=C\C1C(C)=CCCC1(C)C` (configuration not stated), the EC50 with Athelia rolfsii stood at 912 µg/mL (≈ 3130 µM); in the assay with Sclerotinia sclerotiorum [1], 244 µg/mL (≈ 837 µM); with Macrophomina phaseolina [2] it was 963 µg/mL (≈ 3300 µM); in the assay on Macrophomina phaseolina [3] it was 327 µg/mL (≈ 1120 µM).

Consider `CCCCO/N=C(C)/C=C/C1C(C)=CCCC1(C)C` (configuration not stated), for which the EC50 in the assay with Athelia rolfsii worked out at 113 µg/mL (≈ 430 µM); with Sclerotinia sclerotiorum [1] it was 107 µg/mL (≈ 408 µM); in the assay on Macrophomina phaseolina [2], 101 µg/mL (≈ 382 µM); in the assay on Macrophomina phaseolina [3], 67.9 µg/mL (≈ 258 µM).

As to `CCCCCCCO/N=C(C)/C=C/C1C(C)=CCCC1(C)C` (configuration not stated), the EC50 in the assay with Athelia rolfsii amounted to 975 µg/mL (≈ 3190 µM); in the assay on Sclerotinia sclerotiorum [1], 392 µg/mL (≈ 1280 µM); in the assay on Macrophomina phaseolina [2], 717 µg/mL (≈ 2350 µM); in the assay on Macrophomina phaseolina [3] it was 919 µg/mL (≈ 3010 µM).

`CCCCCCCCO/N=C(C)/C=C/C1C(C)=CCCC1(C)C` (configuration not stated): the EC50 with Athelia rolfsii is 1040 µg/mL (≈ 3250 µM); in the assay with Sclerotinia sclerotiorum [1] it was 837 µg/mL (≈ 2620 µM); in the assay on Macrophomina phaseolina [2], 824 µg/mL (≈ 2580 µM); in the assay with Macrophomina phaseolina [3] it was 1090 µg/mL (≈ 3430 µM).

For the compound `CCO/N=C(C)\C=C\C1C(C)=CCCC1(C)C` (configuration not stated), the EC50 in the assay with Athelia rolfsii worked out at 415 µg/mL (≈ 1760 µM); with Sclerotinia sclerotiorum [1], 261 µg/mL (≈ 1110 µM); in the assay with Macrophomina phaseolina [2], 394 µg/mL (≈ 1670 µM); with Macrophomina phaseolina [3], 246 µg/mL (≈ 1050 µM).

Take `CC1=CCCC(C)(C)C1/C=C/C(C)=N/OC(C)C` (configuration not stated): the EC50 was 35.5 µg/mL (≈ 142 µM) in the assay on Athelia rolfsii, 182 µg/mL (≈ 729 µM) with Sclerotinia sclerotiorum [1], 126 µg/mL (≈ 505 µM) with Macrophomina phaseolina [2] and 56.6 µg/mL (≈ 227 µM) in the assay with Macrophomina phaseolina [3].

As to `CC1=CCCC(C)(C)C1/C=C/C(C)=N/OCCC(C)C` (configuration not stated), the EC50 in the assay on Athelia rolfsii was found to be 257 µg/mL (≈ 927 µM); in the assay on Sclerotinia sclerotiorum [1], 273 µg/mL (≈ 986 µM); with Macrophomina phaseolina [2], 666 µg/mL (≈ 2400 µM); with Macrophomina phaseolina [3], 723 µg/mL (≈ 2600 µM).

`CCCCO/N=C(C)\C=C\C1C(C)=CCCC1(C)C` (configuration not stated): the EC50 was 88.9 µg/mL (≈ 337 µM) in the assay on Athelia rolfsii, 164 µg/mL (≈ 621 µM) in the assay with Sclerotinia sclerotiorum [1], 174 µg/mL (≈ 660 µM) in the assay with Macrophomina phaseolina [2] and 114 µg/mL (≈ 431 µM) in the assay with Macrophomina phaseolina [3].

`CCCCCCCCO/N=C(C)\C=C\C1C(C)=CCCC1(C)C` (configuration not stated): the EC50 stood at 1360 µg/mL (≈ 4250 µM) in the assay with Athelia rolfsii, 584 µg/mL (≈ 1830 µM) in the assay on Sclerotinia sclerotiorum [1], 1110 µg/mL (≈ 3470 µM) with Macrophomina phaseolina [2] and 1610 µg/mL (≈ 5050 µM) in the assay on Macrophomina phaseolina [3].

Take `CCCCCO/N=C(C)\C=C\C1C(C)=CCCC1(C)C` (configuration not stated): the outcome in the assay on Sclerotinia sclerotiorum [4] was Active. Moreover, the Activity in the assay with Sclerotinia sclerotiorum [5] is listed as greater than 90%; in the assay with Sclerotinia sclerotiorum [6] it was 40%; with Sclerotinia sclerotiorum [7], 65%. Further, the EC50 in the assay with Athelia rolfsii turned out to be 41.6 µg/mL (≈ 150 µM); with Sclerotinia sclerotiorum [1], 21.4 µg/mL (≈ 77.1 µM); with Macrophomina phaseolina [2], 31.1 µg/mL (≈ 112 µM); with Macrophomina phaseolina [3], 57.6 µg/mL (≈ 207 µM).

For `COC(=O)Nc1nc2ccccc2[nH]1` [CARBENDAZIM], the Activity with Sclerotinia sclerotiorum [8] is listed as 75%; in the assay on Sclerotinia sclerotiorum [9], 80%.

Consider `CCO/N=C(C)/C=C/C1C(C)=CCCC1(C)C` (configuration not stated), for which the EC50 amounted to 410 µg/mL (≈ 1740 µM) with Athelia rolfsii, 295 µg/mL (≈ 1250 µM) with Sclerotinia sclerotiorum [1], 732 µg/mL (≈ 3110 µM) in the assay on Macrophomina phaseolina [2] and 393 µg/mL (≈ 1670 µM) with Macrophomina phaseolina [3].

Regarding `CCCO/N=C(C)/C=C/C1C(C)=CCCC1(C)C` (configuration not stated), the EC50 worked out at 101 µg/mL (≈ 406 µM) in the assay on Athelia rolfsii, 257 µg/mL (≈ 1030 µM) in the assay with Sclerotinia sclerotiorum [1], 181 µg/mL (≈ 727 µM) in the assay on Macrophomina phaseolina [2] and 32.4 µg/mL (≈ 130 µM) with Macrophomina phaseolina [3].

Turning to `CCCCCO/N=C(C)/C=C/C1C(C)=CCCC1(C)C` (configuration not stated), the EC50 in the assay on Athelia rolfsii was 43.6 µg/mL (≈ 157 µM); in the assay with Sclerotinia sclerotiorum [1], 32.7 µg/mL (≈ 118 µM); in the assay with Macrophomina phaseolina [2] it was 94.8 µg/mL (≈ 342 µM); in the assay on Macrophomina phaseolina [3] it was 39.2 µg/mL (≈ 141 µM).

Turning to `CC1=CCCC(C)(C)C1/C=C/C(C)=N/OCC(C)C` (configuration not stated), the EC50 came to 45.2 µg/mL (≈ 172 µM) in the assay with Athelia rolfsii, 94.1 µg/mL (≈ 357 µM) with Sclerotinia sclerotiorum [1], 103 µg/mL (≈ 391 µM) in the assay on Macrophomina phaseolina [2] and 50.6 µg/mL (≈ 192 µM) in the assay on Macrophomina phaseolina [3].
